Assay results as given in ChEMBL document CHEMBL4330106, “A new class of pentapeptide KISS1 receptor agonists with hypothalamic-pituitary-gonadal axis activation” (Bioorg Med Chem Lett, 2019).
The source made the active and inactive calls. No cut-off for these calls is given here. Square brackets hold non-standard residues; d marks the D form. Peptide text beside a SMILES is read from it. Arg(Me) = CNC(=N)NCCC[C@H](N)C(=O)O; d4Pal = N[C@H](Cc1ccncc1)C(=O)O; azaGly = NNC(=O)O

How the values were obtained:
KiSS-1 receptor [1] = biological target: KiSS-1 receptor (Homo sapiens, UniProt Q969F8); assay: Agonist activity at human KISS1R expressed in CHO cells assessed as increase in calcium mobilization measured at 2 secs interval for 2 mins by fluo-4 NW dye based FLIPR assay; assay type: functional, cell-based
Chain of KiSS-1 receptor (Homo sapiens, UniProt Q969F8) (Q969F8 whole entry): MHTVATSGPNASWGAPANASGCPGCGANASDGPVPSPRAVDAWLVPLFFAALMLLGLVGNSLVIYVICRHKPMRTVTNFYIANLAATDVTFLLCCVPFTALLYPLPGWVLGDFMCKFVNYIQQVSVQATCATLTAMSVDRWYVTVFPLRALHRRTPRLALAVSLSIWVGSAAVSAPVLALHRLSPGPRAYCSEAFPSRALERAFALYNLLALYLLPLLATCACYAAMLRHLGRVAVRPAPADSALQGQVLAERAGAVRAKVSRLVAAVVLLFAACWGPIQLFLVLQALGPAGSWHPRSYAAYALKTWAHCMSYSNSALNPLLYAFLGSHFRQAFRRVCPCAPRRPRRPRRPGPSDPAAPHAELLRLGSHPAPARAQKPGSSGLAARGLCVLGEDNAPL
Summary of the method: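 Ligand-induced Ca2+ rise in CHO cells expressing human KISS1R, read on a fluorometric imaging plate reader (FLIPR); agonist potency reported as EC50 (nM).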

[2] = Stability in Sprague-Dawley rat serum assessed as parent compound remaining at 10 ug/ml measured immediately by LC-MS/MS analysis; assay type: ADME, cell-free; details: read-out: Stability
Summary of the method: (§1)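 10 µL of 10 μg/mL aqueous peptide stock added to 990 μL pre-warmed SD rat serum (final 0.1 μg/mL), 37 °C. Aliquots taken at 0, 5, 15, 30, 60, 120 min. Quenched with formic acid/methanol and acetonitrile, centrifuged, internal standard added, quantified by LC/MS/MS. Result is percent remaining; n = 2.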

[3] = Stability in Sprague-Dawley rat serum assessed as parent compound remaining at 10 ug/ml measured after 5 mins by LC-MS/MS analysis; assay type: ADME, cell-free; details: read-out: Stability; summary of the method: as §1
[4] = Stability in Sprague-Dawley rat serum assessed as parent compound remaining at 10 ug/ml measured after 15 mins by LC-MS/MS analysis; assay type: ADME, cell-free; details: read-out: Stability; summary of the method: as §1
[5] = Stability in Sprague-Dawley rat serum assessed as parent compound remaining at 10 ug/ml measured after 30 mins by LC-MS/MS analysis; assay type: ADME, cell-free; details: read-out: Stability; summary of the method: as §1
[6] = Stability in Sprague-Dawley rat serum assessed as parent compound remaining at 10 ug/ml measured after 60 mins by LC-MS/MS analysis; assay type: ADME, cell-free; details: read-out: Stability; summary of the method: as §1
[7] = Stability in Sprague-Dawley rat serum assessed as parent compound remaining at 10 ug/ml measured after 120 mins by LC-MS/MS analysis; assay type: ADME, cell-free; details: read-out: Stability; summary of the method: as §1
[8] = Half life in Sprague-Dawley rat serum at 10 ug/ml by LC-MS/MS analysis; assay type: ADME, cell-free; summary of the method: as §1
[9] = Solubility of the compound in water; assay type: physicochemical
[10] = Solubility of the compound in saline; assay type: physicochemical
[11] = Retention time of the compound by reverse-phase HPLC method; assay type: physicochemical
Summary of the method: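 RP-HPLC on C18 monolith column. Linear gradient of 0.1% TFA water / 0.1% TFA acetonitrile, A/B 95/5 to 35/65 over 10 min, 3.0 mL/min.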

KiSS-1 receptor [12] = biological target: KiSS-1 receptor (Rattus norvegicus, UniProt Q924U1); assay: Agonist activity at rat KISS1R
Chain of KiSS-1 receptor (Rattus norvegicus, UniProt Q924U1) (Q924U1 whole entry): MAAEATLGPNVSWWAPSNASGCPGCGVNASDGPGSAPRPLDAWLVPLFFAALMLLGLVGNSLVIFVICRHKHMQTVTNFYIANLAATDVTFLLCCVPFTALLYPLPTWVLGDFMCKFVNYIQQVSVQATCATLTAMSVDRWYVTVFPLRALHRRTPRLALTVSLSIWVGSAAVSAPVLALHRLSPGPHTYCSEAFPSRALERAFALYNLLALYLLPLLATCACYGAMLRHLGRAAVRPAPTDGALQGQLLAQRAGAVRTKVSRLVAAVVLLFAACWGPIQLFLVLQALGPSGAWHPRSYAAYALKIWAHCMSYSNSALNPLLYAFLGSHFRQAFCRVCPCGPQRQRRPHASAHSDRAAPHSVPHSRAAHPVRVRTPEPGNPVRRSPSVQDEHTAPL

Rattus norvegicus [13] = assay: Suppression of plasma testosterone level in Crl:CD(SD) rat at 5 to 20 nmol/hr administered via subcutaneous osmotic pumps measured after 6 days by radioimmunoassay; assay type: ADME, organism-based; details: in vivo, sc, 144 h
Summary of the method: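 Five 9-week-old male Crl:CD (SD) rats per group received continuous subcutaneous infusion by osmotic pump for 6 days: leuprolide 2 nmol/h, or test peptide 5, 10, 20 nmol/h from 5–20 mM aqueous solution. Plasma testosterone measured by radioimmunoassay. Distilled-water control; Dunnett's test; mean ± SD.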

[14] = Drug uptake in Crl:CD(SD) rat plasma administered via subcutaneous osmotic pumps every 1 hr after 6 days by LC/MS analysis; assay type: ADME, cell-free; details: sc, 144 h
Summary of the method: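 9-week-old male Crl:CD (SD) rats (five per group) implanted subcutaneously with osmotic pumps of 5, 10 or 20 mM aqueous peptide, delivering 5, 10, 20 nmol/h for 6 days. Steady-state plasma measured by LC/MS after protein precipitation with organic solvent; mean ± SD.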

Rattus norvegicus [15] = assay: Stimulation of plasma luteinizing hormone release in sc dosed Crl:CD(SD) rat administered as single bolus dose measured after 1 to 8 hrs; assay type: functional, organism-based
Summary of the method: (§2)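 Single subcutaneous bolus of 10, 100 or 1000 nmol/kg in 9-week-old male Crl:CD (SD) rats, n = 5, saline vehicle. Plasma LH measured 1, 2, 4 and 8 h post-dose. AUC0–8h (ng·h/mL) calculated per rat. One-tailed Williams' test versus vehicle; mean ± SD.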

Rattus norvegicus [16] = assay: Increase in plasma luteinizing hormone AUC (0 to 8 hrs) in Crl:CD(SD) rat at 100 nmol/kg, sc administered as single bolus dose; assay type: functional, organism-based; summary of the method: as §2

Structure (SMILES)	EC50 (KiSS-1 receptor [1]) [pM]	remaining at 0 min, 10 ug/ml [2] [%]	remaining at 5 min, 10 ug/ml [3] [%]	remaining at 0.25 h, 10 ug/ml [4] [%]	remaining at 0.5 h, 10 ug/ml [5] [%]	remaining at 1 h, 10 ug/ml [6] [%]	remaining at 2 h, 10 ug/ml [7] [%]	half-life at 10 ug/ml [8] [min]	solubility [9] [µg/mL]	solubility [10] [µg/mL]	Retention_time [11] [min]	EC50 (KiSS-1 receptor [12]) [pM]	Activity (Rattus norvegicus [13])	Drug uptake [14]	Activity (Rattus norvegicus [15])	Activity (Rattus norvegicus [16])
CC(C)C[C@H](NC(=O)CNC(=O)[C@H](Cc1ccccc1)NC(=O)[C@H](CO)NC(=O)[C@H](CC(N)=O)NC(=O)[C@H](Cc1c[nH]c2ccccc12)NC(=O)[C@H](CC(N)=O)NC(=O)[C@@H](N)Cc1ccc(O)cc1)C(=O)N[C@@H](CCCNC(=N)N)C(=O)N[C@@H](Cc1ccccc1)C(N)=O [KISSPEPTIN-10]	87	100	1.5	< 0.5	< 0.5	< 0.5	< 0.5	< 5								
CNC(=N)NCCC[C@H](NC(=O)[C@H](CC(C)C)NC(=O)NNC(=O)[C@H](Cc1ccccc1)NC(=O)c1ccccc1)C(=O)N[C@@H](Cc1c[nH]c2ccccc12)C(N)=O	24	100	98	97	99	95	91		< 10000	< 100	6.29					
CNC(=N)NCCC[C@H](NC(=O)[C@H](CC(C)C)NC(=O)NNC(=O)[C@H](Cc1ccccc1)NC(=O)[C@H](CO)NC(=O)[C@H](CC(N)=O)NC(=O)[C@@H](Cc1ccncc1)NC(=O)[C@H](N)Cc1ccc(O)cc1)C(=O)N[C@@H](Cc1ccccc1)C(N)=O [KISS1-305] (H-[dY][d4Pal]NSF[azaGly]L[Arg(Me)]F-NH2)	270	100	98	97	95	89	70					170				
CNC(=N)NCCC[C@H](NC(=O)[C@H](CC(C)C)NC(=O)NNC(=O)[C@H](Cc1ccccc1)NC(=O)c1ccncc1)C(=O)N[C@@H](Cc1c[nH]c2ccccc12)C(N)=O	68								> 20000	> 1000	4.48	1200	Non-Toxic	Dose-dependent effect	Dose-dependent effect	Active
